Data as given in ChEMBL document CHEMBL4689842, “EUbOPEN Chemogenomics Library wave 1” (2021).

Test system: HEK-293T
Experiment: Multiplex assay against HEK293T;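 on Population Tubulin-Different-Phenotype (%): share of the cells with healthy nuclei that show this phenotype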
Type: toxicity, cell-based
Conditions: human
Outline: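 Values for tubulin, mitochondrial-mass and membrane-permeability phenotypes are per cents of cells with healthy nuclei. These cells were identified by CellPathfinder machine-learning gating of live cells that had been stained at seeding with Hoechst33342, BioTracker Green Microtubule Cytoskeleton Dye, MitoTracker Red and Annexin V Alexa Fluor 680 and imaged on a CQ1 microscope at 37°C and 5% CO2 after compound addition. The gating first set Hoechst high-intensity objects apart from normal cells, then split normal cells into healthy, pyknosed or fragmented nuclei, and pyknosed cells into mitotic or apoptotic.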

[1] = 12 h, 1 µM, compound concentration 1 uM, replicate 1
[2] = 12 h, 1 µM, compound concentration 1 uM, replicate 2
[3] = 12 h, 10 µM, compound concentration 10 uM, replicate 1
[4] = 12 h, 10 µM, compound concentration 10 uM, replicate 2
[5] = 24 h, 1 µM, compound concentration 1 uM, replicate 1
[6] = 24 h, 1 µM, compound concentration 1 uM, replicate 2
[7] = 24 h, 10 µM, compound concentration 10 uM, replicate 1
[8] = 24 h, 10 µM, compound concentration 10 uM, replicate 2
[9] = 48 h, 1 µM, compound concentration 1 uM, replicate 1
[10] = 48 h, 1 µM, compound concentration 1 uM, replicate 2
[11] = 48 h, 10 µM, compound concentration 10 uM, replicate 1
[12] = 48 h, 10 µM, compound concentration 10 uM, replicate 2

O=C1NCN(c2ccccc2)C12CCN(CCCOc1ccc(F)cc1)CC2 [SPIRAMIDE]
Population Apoptotic (%) [1]: 41%
Population Fragmented Nuclei (%) [1]: 15%
Population Hoechst High Intensity Objects (%) [1]: 12%
Population Membrane Permeable-Phenotype (%) [1]: 4%
Population Mitochondria Different-Phenotype (%) [1]: 81%
Population Mitotic Cells (%) [1]: 58%
Population Normal (%) [1]: 87%
Population Pyknosed Nuclei (%) [1]: 45%
Population Tubulin-Different-Phenotype (%) [1]: 35%
Total Cell Count [1]: 216
Population Apoptotic (%) [2]: 11%
Population Fragmented Nuclei (%) [2]: 10%
Population Healthy Nuclei (%) [2]: 38%
Population Hoechst High Intensity Objects (%) [2]: 7%
Population Membrane Permeable-Phenotype (%) [2]: 12%
Population Mitochondria Different-Phenotype (%) [2]: 11%
Population Mitotic Cells (%) [2]: 88%
Population Normal (%) [2]: 92%
Population Pyknosed Nuclei (%) [2]: 50%
Population Tubulin-Different-Phenotype (%) [2]: 20%
Total Cell Count [2]: 179
Population Apoptotic (%) [3]: 66%
Population Fragmented Nuclei (%) [3]: 16%
Population Healthy Nuclei (%) [3]: 13%
Population Hoechst High Intensity Objects (%) [3]: 17%
Population Membrane Permeable-Phenotype (%) [3]: 0%
Population Mitochondria Different-Phenotype (%) [3]: 95%
Population Mitotic Cells (%) [3]: 33%
Population Normal (%) [3]: 82%
Population Pyknosed Nuclei (%) [3]: 70%
Population Tubulin-Different-Phenotype (%) [3]: 95%
Total Cell Count [3]: 210
Population Apoptotic (%) [4]: 19%
Population Fragmented Nuclei (%) [4]: 3%
Population Healthy Nuclei (%) [4]: 34%
Population Hoechst High Intensity Objects (%) [4]: 2%
Population Membrane Permeable-Phenotype (%) [4]: 7%
Population Mitochondria Different-Phenotype (%) [4]: 55%
Population Mitotic Cells (%) [4]: 80%
Population Normal (%) [4]: 97%
Population Pyknosed Nuclei (%) [4]: 62%
Population Tubulin-Different-Phenotype (%) [4]: 46%
Total Cell Count [4]: 194
Population Apoptotic (%) [5]: 50%
Population Fragmented Nuclei (%) [5]: 13%
Population Healthy Nuclei (%) [5]: 57%
Population Hoechst High Intensity Objects (%) [5]: 10%
Population Membrane Permeable-Phenotype (%) [5]: 0%
Population Mitochondria Different-Phenotype (%) [5]: 66%
Population Mitotic Cells (%) [5]: 50%
Population Normal (%) [5]: 89%
Population Pyknosed Nuclei (%) [5]: 28%
Population Tubulin-Different-Phenotype (%) [5]: 34%
Total Cell Count [5]: 248
Population Apoptotic (%) [6]: 6%
Population Fragmented Nuclei (%) [6]: 8%
Population Healthy Nuclei (%) [6]: 61%
Population Hoechst High Intensity Objects (%) [6]: 3%
Population Membrane Permeable-Phenotype (%) [6]: 6%
Population Mitochondria Different-Phenotype (%) [6]: 17%
Population Mitotic Cells (%) [6]: 93%
Population Normal (%) [6]: 96%
Population Pyknosed Nuclei (%) [6]: 30%
Population Tubulin-Different-Phenotype (%) [6]: 29%
Total Cell Count [6]: 207
Population Apoptotic (%) [7]: 69%
Population Fragmented Nuclei (%) [7]: 17%
Population Healthy Nuclei (%) [7]: 19%
Population Hoechst High Intensity Objects (%) [7]: 17%
Population Membrane Permeable-Phenotype (%) [7]: 5%
Population Mitochondria Different-Phenotype (%) [7]: 97%
Population Mitotic Cells (%) [7]: 30%
Population Normal (%) [7]: 82%
Population Pyknosed Nuclei (%) [7]: 62%
Population Tubulin-Different-Phenotype (%) [7]: 100%
Total Cell Count [7]: 231
Population Apoptotic (%) [8]: 21%
Population Fragmented Nuclei (%) [8]: 3%
Population Healthy Nuclei (%) [8]: 54%
Population Hoechst High Intensity Objects (%) [8]: 1%
Population Membrane Permeable-Phenotype (%) [8]: 2%
Population Mitochondria Different-Phenotype (%) [8]: 59%
Population Mitotic Cells (%) [8]: 78%
Population Normal (%) [8]: 98%
Population Pyknosed Nuclei (%) [8]: 42%
Population Tubulin-Different-Phenotype (%) [8]: 59%
Total Cell Count [8]: 256
Population Apoptotic (%) [9]: 35%
Population Fragmented Nuclei (%) [9]: 10%
Population Healthy Nuclei (%) [9]: 77%
Population Hoechst High Intensity Objects (%) [9]: 7%
Population Membrane Permeable-Phenotype (%) [9]: 1%
Population Mitochondria Different-Phenotype (%) [9]: 26%
Population Mitotic Cells (%) [9]: 64%
Population Normal (%) [9]: 92%
Population Pyknosed Nuclei (%) [9]: 12%
Population Tubulin-Different-Phenotype (%) [9]: 22%
Total Cell Count [9]: 484
Population Apoptotic (%) [10]: 8%
Population Fragmented Nuclei (%) [10]: 4%
Population Healthy Nuclei (%) [10]: 82%
Population Hoechst High Intensity Objects (%) [10]: 2%
Population Membrane Permeable-Phenotype (%) [10]: 7%
Population Mitochondria Different-Phenotype (%) [10]: 7%
Population Mitotic Cells (%) [10]: 91%
Population Normal (%) [10]: 97%
Population Pyknosed Nuclei (%) [10]: 13%
Population Tubulin-Different-Phenotype (%) [10]: 20%
Total Cell Count [10]: 363
Population Apoptotic (%) [11]: 59%
Population Fragmented Nuclei (%) [11]: 17%
Population Healthy Nuclei (%) [11]: 30%
Population Hoechst High Intensity Objects (%) [11]: 18%
Population Membrane Permeable-Phenotype (%) [11]: 0%
Population Mitochondria Different-Phenotype (%) [11]: 98%
Population Mitotic Cells (%) [11]: 40%
Population Normal (%) [11]: 81%
Population Pyknosed Nuclei (%) [11]: 51%
Population Tubulin-Different-Phenotype (%) [11]: 89%
Total Cell Count [11]: 227
Population Apoptotic (%) [12]: 21%
Population Fragmented Nuclei (%) [12]: 4%
Population Healthy Nuclei (%) [12]: 77%
Population Hoechst High Intensity Objects (%) [12]: 4%
Population Membrane Permeable-Phenotype (%) [12]: 1%
Population Mitochondria Different-Phenotype (%) [12]: 29%
Population Mitotic Cells (%) [12]: 78%
Population Normal (%) [12]: 95%
Population Pyknosed Nuclei (%) [12]: 17%
Population Tubulin-Different-Phenotype (%) [12]: 44%
Total Cell Count [12]: 383
